The nature of series [1]: Metabolic stability in rat liver microsomes after 180 mins in presence of NADPH by LC-MS analysis. It is filed as ADME, microsome. The following applies: read-out: Stability. An outline of the steps:
(§1)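 Incubation with rat liver microsomes for 180 min, run in triplicate; mean ± standard deviation reported. Parent decrease and percentage of formed metabolites were followed by LC-MS. Samples were dissolved in MeOH and separated on a C18 core-shell column at 20 °C. The gradient ran from 5 to 100% acetonitrile against water, both with 0.1% formic acid, at 500 μL/min. Detection used ESI+.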
On the technique in general: Liver microsomes are vesicles of endoplasmic reticulum, rich in cytochrome P450 enzymes.

Another series relates to Liver. The experiment in a line: Drug metabolism in rat liver microsomes assessed as metabolite formation after 180 mins in presence of NADPH by LC-MS analysis. It is filed as ADME, microsome. The following applies: 3 h. An outline of the steps:
as §1

Molecules are shown by their SMILES.

Take `CNC(=O)c1ccc2c(c1)C(=O)c1ccc(Nc3cccc(C(=O)NC4CC4)c3F)cc1CC2`: the remaining at 3 h in series [1] was 61.6%. Still for that read-out and setting: in the case of `O=C(NCCN1CCOCC1)c1ccc2c(c1)C(=O)c1ccc(Nc3cc(NC(=O)c4cccs4)c(F)cc3F)cc1CC2` it was 66.7%; in that of `CNC(=O)c1ccc2c(c1)C(=O)c1ccc(Nc3ccc(F)c(NC(=O)C4CC4)c3)cc1CC2`, 79.5%. The same measure, in the same setting: in the case of `O=C(NCC(O)CO)c1ccc2c(c1)C(=O)c1ccc(Nc3cc(NC(=O)c4cccs4)c(F)cc3F)cc1CC2` (configuration not stated) it was 76.6%. With `O=C(NCC(O)CO)c1ccc2c(c1)C(=O)c1ccc(Nc3ccc(F)c(NC(=O)C4CC4)c3)cc1CC2` (configuration not stated), the remaining at 3 h in series [1] is 95.2%. In the series with Liver, the Drug metabolism result is “Metabolite_Notdetected”. Take `CNC(=O)c1ccc2c(c1)C(=O)c1ccc(Nc3ccc(F)c(NC(=O)c4ccccc4)c3)cc1CC2`: the remaining at 3 h in series [1] turned out to be 65.6%. Same read-out and setting: in the case of `O=C(NCC(O)CO)c1ccc2c(c1)C(=O)c1ccc(Nc3cc(NC(=O)c4cccs4)c(F)cc3F)cc1OC2` (configuration not stated) it was 48.7%; in that of `O=C(NCCO)c1ccc2c(c1)C(=O)c1ccc(Nc3cc(NC(=O)c4cccs4)c(F)cc3F)cc1CC2`, 66.9%. For the molecule `O=C(NCCN1CCOCC1)c1ccc2c(c1)C(=O)c1ccc(Nc3ccc(F)c(NC(=O)c4ccccc4)c3)cc1OC2`, the remaining at 3 h in series [1] was 14.8%.

As to `O=C(NCCN1CCOCC1)c1ccc2c(c1)C(=O)c1ccc(Nc3ccc(F)c(NC(=O)c4cccs4)c3)cc1CC2`, in series [1], the remaining at 3 h was found to be 57.1%.

Take `O=C(NCCN1CCOCC1)c1ccc2c(c1)C(=O)c1ccc(Nc3ccc(F)c(NC(=O)c4ccccc4)c3)cc1CC2` [FS-694]: the remaining at 3 h in series [1] came out at 40.6%.
